Measured values collected from several papers.
Target: Rho-associated protein kinase 1 (ROCK1, Homo sapiens, UniProt Q13464)

Cc1ccc(Nc2nccc(N(C)c3ccc4c(C)n(C)nc4c3)n2)cc1S(N)(=O)=O  inhibition (enzyme activity; inhibitor; 10 µM): 18%
CC/C(=N\NC(=O)NCc1cccc(O)c1)c1ccc(O)c(C)c1O  inhibition (enzyme activity; inhibitor; 0.1 µM): 65.5%
C[C@@H](N)[C@H]1CC[C@H](C(=O)Nc2ccncc2)CC1  remaining signal (cell-free assay; 0.5 µM): 31.5%
Cc1nc(N2CC[C@@H](O)C2)ncc1-c1cc(C(F)(F)F)cc2[nH]ncc12  remaining binding (binding; competition with immobilised ligand; 1 µM): 91%
N#CCCc1ccc2c(c1)-c1[nH]c3ccc([N+](=O)[O-])cc3c1CC(=O)N2  remaining signal (cell-free assay; 0.5 µM): 38.9%
COc1ccc2c(c1)O[C@@H](c1ccc(OC)c(OC)c1)C[C@H]2NC(=O)C1(c2ccc3c(c2)OC(F)(F)O3)CC1  remaining binding (cell-free assay; competition with immobilised ligand; 1 µM): 89%
CNC(=O)c1cc(Oc2ccc(NC(=O)Nc3ccc(Cl)c(C(F)(F)F)c3)cc2)ccn1  inhibition (enzyme activity; inhibitor; 10 µM): 8%
Cc1ccc(NC(=O)c2ccc(C)c(C(F)(F)F)c2)cc1C#Cc1nn(C2CCC(O)CC2)c2ncnc(N)c12 (stereo not drawn)  remaining signal (cell-free assay; 10 µM): 126%
Nc1ncnc2occ(-c3ccc(NC(=O)Nc4cc(C(F)(F)F)ccc4F)cc3)c12  remaining signal (cell-free assay; inhibitor; 20 µM): 0.1%
Cc1c[nH]c2nccc(Oc3c(F)cc(Nc4cc(Cl)nc(N)n4)cc3F)c12  remaining binding (cell-free assay; competition with immobilised ligand; 0.1 µM): 0.6%
Cc1cc(NC(=O)c2cccc3cc(-c4cccc5[nH]nc(N)c45)ccc23)ccc1F  activity vs control (enzyme activity; inhibitor; 0.1 µM): 110%
COc1cc2ncnc(Nc3ccc(Oc4ccccc4)cc3C)c2cc1OC  inhibition (enzyme activity; inhibitor; 1 µM): 1%
COc1cccc2c(NCc3ccccc3)nc(-n3c(N)nc4ccccc43)nc12  inhibition (target engagement in cells; inhibitor; chemoproteomics; 20 mM): 2.2%
O=C1Nc2ccc(Cl)cc2C1=Cc1cc(Cl)c(O)c(Cl)c1  remaining signal (cell-free assay; 0.5 µM): 93.2%
O=C(Nc1cnn(-c2csc(C(=O)NC3COC3)c2)c1)Nc1c(F)cccc1Cl  remaining activity (enzyme activity; inhibitor; 5 µM): 78.2%
CN(c1ccnc(CNc2nc(Nc3ccc4c(c3)CC(=O)N4)ncc2C(F)(F)F)n1)S(C)(=O)=O  remaining binding (cell-free assay; competition with immobilised ligand; 1 µM): 49%
CN(C)C1CCN(CC#Cc2nn(C3CCCC3)c3nc(NCc4ccccc4)ncc23)C1 (stereo not drawn)  inhibition (enzyme activity; inhibitor; FRET; 0.1 µM): -5%
CN1CC(Oc2cnc(C#N)cc2-c2ccn3nc(NC(=O)C4CC4)cc3c2)C1  inhibition (enzyme activity; inhibitor; 1 µM): 0%
Cn1cncc1C1=CN(c2ncnc3[nH]cnc23)CCS1  inhibition (enzyme activity; inhibitor; radiometric; 50 nM): 27%
CNc1cc(Oc2cc(C(=O)Nc3cc(N4CCN(C)CC4)cc(C(F)(F)F)c3)ccc2C)ncn1  inhibition (target engagement in cells; inhibitor; chemoproteomics; Huh-7; 1 µM): -28.8%
CCN(CC)CCNC(=O)c1c(C)[nH]c(/C=C2\C(=O)Nc3ccc(F)cc32)c1C  inhibition (enzyme activity; inhibitor; 0.3 µM): 6%
CC(C)(C)c1nc(-c2cccc(NS(=O)(=O)c3c(F)cccc3F)c2F)c(-c2ccnc(N)n2)s1  remaining activity (enzyme activity; inhibitor; radiometric; 1 µM): 104%
CN(C)CC#Cc1ccc(OCCCc2sc(N3CCc4cccc(C(=O)Nc5nc6ccccc6s5)c4C3)nc2C(=O)O)c(F)c1  remaining binding (cell-free assay; competition with immobilised ligand; 1 µM): 100%
CCCCNc1ncc2c(-c3ccc(F)cc3)nn(C[C@H]3CC[C@H](N)CC3)c2n1  inhibition (target engagement in cells; inhibitor; chemoproteomics; 20 mM): 54.3%
CN(C)C(=O)Cn1cc(-c2nc(C3(c4ccc(-c5cnc(N)nc5)cc4)CC3)no2)cn1  remaining binding (cell-free assay; competition with immobilised ligand; 1 µM): 83%
Cc1ccc(C(=O)Nc2ccc(CN3CCN(C)CC3)c(C(F)(F)F)c2)cc1C#Cc1cnc2cccnn12  remaining activity (enzyme activity; inhibitor; 23.5 nM): 79%
O=c1nc(-c2ccccn2)sc2ccccc12  remaining binding (binding; competition with immobilised ligand; 1 µM): 100%
CCCS(=O)(=O)Nc1ccc(F)c(C(=O)c2c[nH]c3ncc(-c4ccc(Cl)cc4)cc23)c1F  inhibition (enzyme activity; inhibitor; 1 µM): < 10%
CC(=O)N1CCC(c2ccc(C(=O)NC(=N)N)cc2C(F)(F)F)CC1  remaining binding (cell-free assay; competition with immobilised ligand; 1 µM): 87%
CSc1nc(C)c(-c2ccnc(Nc3ccc(N4CCOCC4)cc3)c2)[nH]1  inhibition (enzyme activity; inhibitor; 10 µM): -4.2%
